CSC inhib: blocks cancer stem cells; cancer stem cell-like cells viability, luminescence; 300,000 compounds, 1.1% hits; inhibition, % at 7.5 µM; in the data active means inhibition above about 75%; inconclusive means no clear call, values can overlap the other calls; tested in HMLE shEcad cells
Calb FLC: C. albicans growth modulation with fluconazole; 300,000 compounds, 0.57% hits; AID 1979; growth inhibition, % (no concentration beside the values); C. albicans CaCi-2 (fluconazole-resistant clinical isolate) + fluconazole, Alamar Blue growth, 48 h;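 active means growth inhibition above about 58% in most replicates, limit read from the data, passing the limit was not always enough; inconclusive means exactly half the replicates above a set limit; inactive means most replicates below a set limit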;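 further: all wells also contain fluconazole at 8 µg/ml as a sub-toxic cotreatment; 0% = median of DMSO wells and 100% = median of geldanamycin control wells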
SKKanGAS inh: inhibitors of SKKanGAS S. pyogenes growth in kanamycin (SK-promoter or general growth effect). 300,000 compounds, 1.3% hits. BacTiter-Glo, 6 h. AID 1662. inhibition, % at 7.5 µM;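 active means mean replicate score, as percent of positive control median, at least 50; inconclusive means mean below 50 but one replicate at or above 50; inactive means mean and every replicate below 50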;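 further: strain carries kanamycin resistance gene driven by streptokinase promoter and grows in 40 µg/ml kanamycin; loss of luminescence reflects streptokinase promoter inhibition or plain growth inhibition; 0% = median of DMSO wells and 100% = positive control at its reference dose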
Beta cell apopt: blocks beta cell apoptosis; INS-1E cytokine-induced death, ATP luminescence, 48 h; percent of positive-control rescue, neutral wells zero; protection from apoptosis, % (concentration not given with the values); 300,000 compounds, 0.8% hits;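 active means Every replicate reaches about 75%, or at least half do and their mean reaches it too, limit read from the data; inconclusive means At least half of replicates reach the limit but their mean does not; inactive means Under half of replicates reach the limit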;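 further: 0% = cytokine-treated negative control wells and 100% = positive control rescue; higher means more ATP so stronger rescue from cytokine killing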
Mdm2-MdmX inh: inhibitors of human Mdm2/MdmX interaction. O15151+Q00987. 330,000 compounds, 3% hits. AID 485346. inhibition, % at 8 µM. SaOS-2 split-luciferase Mdm2/MdmX complementation, luminescence;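 active means inhibition of at least 50% at 8 µM in the primary screen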
T cruzi inh: blocks replication of Trypanosoma cruzi | T. cruzi beta-gal in NIH3T3, luminescence, 90 h | AID 1885 | inhibition, % (concentration not given with the values) | 300,000 compounds, 1.4% hits;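 active means mean inhibition across valid replicates above about 55%, limit read from the data; inconclusive means mean below that limit but half or more replicates reach it; inactive means mean below it, under half of replicates reach it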;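 further: signal also drops with host cell toxicity which is not excluded here; 0% = plate median of DMSO wells and 100% = zero luminescence signal; higher percent means less beta-gal luminescence so fewer parasites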
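Assay system: NIH/3T3 host cells with β-galactosidase reporter T. cruzi; input: 5,000 host fibroblasts per well; compound: single 50 nL compound addition per well in DMSO; timing: ≥90 h infection period, 3 h prior cell attachment; measured by: GalScreen β-gal luminescence, detergent lysis, 60 min; evaluation: percent inhibition of parasite-derived β-gal signal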
Mdm2 MdmX conf: human Mdm2/MdmX binding inhibition, confirmed; shares compounds with Mdm2-MdmX inh; luminescent assay; 10,000 compounds, 55% hits; inhibition, % at 8 µM; in the data active means inhibition above about 40%
FLuc counter: inhibits full-length luciferase, flagging false Mdm2/MdmX hits | shares compounds with Mdm2-MdmX inh | AID 504607 | SaOS-2 full-length luciferase counterscreen, luminescence | inhibition, % at 8 µM | 6,200 compounds, 77% hits;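 active means mean inhibition at 8 µM reaching about 37%, which flags the compound as non-specific, limit read from the data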;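 further: p53-null SaOS-2 cells with luciferase driven by a doxycycline-inducible promoter; compound on cells about two nights before reading with doxycycline added after day one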
The depositor's hits bear a star; ? = inconclusive; . = not tested or not shown. Only some compounds are listed: those with a hit (about 5.7% of all), similar ones and a draw of the others.

SMILES	CSC inhib	Calb FLC	SKKanGAS inh	Beta cell apopt	Mdm2-MdmX inh	T cruzi inh	Mdm2 MdmX conf	FLuc counter
Cc1nn(-c2ccccc2)c(C)c1NC(=O)COC(=O)/C=C/c1ccccc1	-18.7	.	-7.8	-6.5	-20.7	-17.9	.	.
Cc1cc(Oc2nc3c(C)cccn3c(=O)c2/C=C(\C#N)S(=O)(=O)c2ccc(Cl)cc2)ccc1Cl	46.5	-4.6	43.8	44.4	56.7*	-12.5	-1.2	.
CCC(C)NC(=O)CCc1c(C)nc2c(c(C)nn2-c2ccccc2)c1C (stereo not drawn)	-4.4	1.8	-5.2	6.9	9.4	43.8	.	.
COc1ccccc1CNC(=O)c1ccc(NC2=NC3CS(=O)(=O)CC3S2)cc1 (stereo not drawn)	-9.3	-2.7	-2.5	-0.8	7.2	-12.8	.	.
Cc1nc(Nc2ccncc2)c2oc3ccccc3c2n1	-1.8	-1.2	-5.7	47.0	72.5*	73.1*	54.8*	47.5*
O=C(Cn1nnc(-c2ccccc2)n1)c1ccccc1	.	-19.0	-3.1	.	0.0	1.1	.	.
Cc1ccc(NC(=O)c2cc(N3C(=O)CCC3=O)ccc2N2CCOCC2)cc1	-13.4	7.1	-8.7	8.6	5.0	-27.7	.	.
CC(=O)Nc1ccc(N=Cc2c(O)c(C(=O)Nc3ccccc3)cc3ccccc23)cc1	97.7*	30.9	60.7*	12.3	77.9*	-13.8	36.8	103.5*
CCCCNc1c(-c2ccc(OC)c(SC3CCCCC3)c2)nc2cc(C)ccn12	92.4*	1.1	72.0*	18.2	63.6*	36.0	20.8	.
Cn1ncc2c(O/N=C(\N)c3ccc(C(F)(F)F)cc3)ncnc21	-0.1	23.5	1.1	22.0	98.5*	50.1	46.0*	24.2
CCN(CC(O)COc1ccc(OCC(O)CN(CC)C2CCCCC2)cc1)C1CCCCC1 (stereo not drawn)	7.7	2.8	0.8	3.1	69.2*	27.8	12.4	.
O=C(CCN1C(=O)/C(=C/c2ccccc2)SC1=S)NCCc1ccc(O)cc1	21.1	-1.4	0.2	-12.9	98.3*	-24.6	87.7*	59.8*
CCN(CC)CCNC(=O)c1ccc(NC(=O)CC(NC(=O)c2ccccc2Cl)c2ccccc2)cc1 (stereo not drawn)	-9.2	-1.6	-0.8	-3.2	-1.7	6.7	.	.
NC(N)=N/N=C/c1ccc(OCc2ccccc2Cl)cc1	104.6*	-4.0	15.9	8.2	98.3*	68.7*	67.5*	32.5
O=C1c2ccccc2C(=O)c2c1ccc1c(=O)n(-c3ccccc3)[nH]c21	34.4	-54.0	41.8	8.0	11.4	12.0	.	.
COc1ccc(-c2nc3ccc(C)cn3c2NCc2ccc3c(c2)OCO3)cc1	8.2	-20.8	-4.1	0.5	-22.6	29.3	.	.
O=C(NC(=S)NC(CO)Cc1ccccc1)c1ccc(F)cc1 (stereo not drawn)	-15.3	-9.4	-5.2	-2.2	-20.4	-14.2	.	.
O=C(O)CSc1nnc(-c2ccc3c(c2)OCO3)o1	7.4	8.9	1.7	-5.2	18.1	8.7	.	.
COc1ccc(S(=O)(=O)Cc2ccc(C(=O)N3CCN(c4cccc(C)c4C)CC3)o2)cc1	71.7	14.9	6.2	.	63.5*	16.5	61.0*	47.2*
COc1ccccc1-c1sc2cc3c(cc2c1C#CC1(O)CCCCC1)OCO3	68.4	.	.	-0.8	1.1	.	.	.
CCCCN1CN=C(Nc2nc3ccccc3o2)NC1	.	-7.8	-6.5	-7.9	-45.7	-8.2	.	.
CC1=Nc2ccc(Br)cc2C(c2ccccc2)N1CC(=O)NN (stereo not drawn)	-16.0	8.0	-2.2	-9.2	20.7	-1.4	.	.
C=CC(=O)Nc1cccc(Oc2ncnc3[nH]cc(-c4cnc5ccccc5c4)c23)c1	.	.	.	-52.8	92.7*	.	78.8*	58.7*
CN(CC(=O)Nc1ccccc1Br)C(=O)C(Cc1ccccc1)NC(=O)c1ccccc1 (stereo not drawn)	-7.9	-2.5	-1.1	-1.1	-10.3	-1.7	.	.
O=C(c1ccco1)N(Cc1ccc2c(c1)OCO2)Cc1cc2cc3c(cc2[nH]c1=O)OCO3	-9.1	-1.0	4.2	-0.1	59.7*	-1.9	16.1	.
SMILES	CSC inhib	Calb FLC	SKKanGAS inh	Beta cell apopt	Mdm2-MdmX inh	T cruzi inh	Mdm2 MdmX conf	FLuc counter
CCOC(=O)c1c(NC(=O)Cc2cccs2)sc(C(=O)NC2CCCCC2)c1C	18.6	-1.7	2.7	28.8	66.1*	-24.9	14.3	.
COC(CN(C(=O)CCl)C(C(=O)NC1CCCCC1)c1ccc(Cl)cc1)OC (stereo not drawn)	.	26.7	-4.4	.	26.4	-12.9	.	.
CN(C(=O)Cn1cnc2ccccc2c1=O)C1CCS(=O)(=O)C1 (stereo not drawn)	7.6	5.1	3.3	2.8	23.5	-2.4	.	.
Nc1nnc(-c2cn(-c3ccccc3)nc2-c2ccc(Cl)cc2)o1	11.5	-9.8	-7.2	-1.2	57.7*	-2.4	25.1	.
CC1=NN(C(=O)c2ccoc2C)C(O)(C(F)(F)F)C1 (stereo not drawn)	-8.2	-1.9	7.4	1.8	16.4	-30.9	.	.
CCc1ccc(N2CC(C(=O)Nc3ccc(S(=O)(=O)N4CCOCC4)cc3)CC2=O)cc1 (stereo not drawn)	-7.5	1.5	-8.8	-4.9	23.8	0.8	.	.
CCOc1ccccc1Nc1nnc(SCC(=O)NC(=O)c2cccn2C)s1	-11.7	-5.4	2.0	-11.1	3.5	2.9	.	.
CC(=O)OCC(=O)C1=CCC2C3CCC4=CC(=O)C=CC4(C)C3(F)C(OC(C)=O)CC12C (stereo not drawn)	-9.2	?	-1.4	-29.2	78.5*	4.8	49.2*	45.7*
Fc1ccc(-[n+]2nc(Nc3ccccc3)sc2-c2c3ccccc3cc3ccccc23)cc1	103.1*	16.6	56.9*	66.7	100.3*	49.3	90.0*	42.2*
O=C(NNc1nc(-c2ccc(F)cc2)cs1)c1ccccc1	15.9	-5.7	67.6*	-3.5	61.8*	-14.7	48.9*	49.6*
O=c1c2cc(Cl)ccc2nc(-c2ccc(Cl)c(Cl)c2)n1O	120.1*	100.6*	74.5*	38.1	72.1*	42.6	83.2*	21.3
Cc1ccccc1C(=O)N1CCN(c2ccc(NC(=O)c3cccc(OC(C)C)c3)cc2)CC1	-5.9	-1.3	11.1	10.5	53.1*	11.4	44.8*	55.5*
Cc1cc(C)n(-c2nc(Nc3ccccc3C(F)(F)F)nc(-n3nc(C)cc3C)n2)n1	58.7	20.8	135.1*	82.1*	68.9*	?	34.8	.
CCN(CC(=O)Nc1ccc(NC(C)=O)cc1)C(=O)/C=C/c1cn(-c2ccccc2)nc1-c1cccs1	6.5	12.0	8.3	8.4	48.0	5.0	.	.
Cn1ccnc1C(=O)c1cc(SCC(=O)N2CCOCC2)nc2ccccc12	-31.7	-4.2	-4.1	-3.1	-12.4	1.0	.	.
Cc1cc(N2CCN(Cc3cn(C)nc3-c3cccc(Cl)c3)CC2)cc(C)n1	41.6	17.0	3.0	3.1	61.3*	4.9	62.5*	42.7*
O=C(CSc1ncnc2ccccc12)NCCc1ccccc1	8.4	-36.2	-4.2	-1.4	-8.4	-7.8	.	.
N/C(=N\OC(=O)c1ccc2ccccc2c1)c1ccccn1	2.9	18.2	-3.9	-0.9	69.6*	13.0	49.4*	110.8*
O=S(=O)(/N=C(/c1ccccc1)N1CCOCC1)c1ccc(F)cc1	-8.0	2.4	-1.1	.	-23.3	-17.4	.	.
COc1cccc(NC(=O)CN(C)C(=O)c2ccc3[nH]c4c(c3c2)CC(C)CC4)c1 (stereo not drawn)	.	.	.	.	6.2	.	.	.
COc1ccccc1C(CNC(=O)c1ccc(NS(=O)(=O)c2ccc3c(c2)OCCO3)cc1)N(C)C (stereo not drawn)	-0.8	-1.9	-6.2	-3.0	14.1	-8.6	.	.
CCN(Cc1ccccc1)C(=O)c1nn(-c2ccc(OC)cc2)c(=O)c2c1c1ccccc1n2C	-6.1	-4.9	15.8	-0.8	0.1	37.3	.	.

Source: PubChem BioAssay (several laboratories)
